# Results taken from publication PMC6407737 (Targeted Oncology, 2019).
# “Also recorded” adds a separate entry of the source. Read-outs that look alike come from different tables or passages of the source. Marks after values point to notes of the source that are not given here.
# Key:
# advanced solid tumors = conditions: mixed populations of patients with advanced solid tumors; cited from earlier work
# [1] = at lesser frequency than BI 853520; cited from earlier work
# [2] = dogs; cited from earlier work
# [3] = cited from earlier work
# [4] = Phase I dose-finding study: safety, DLT and MTD; format: in vivo, human
# How it was run: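 Open-label 3 + 3 dose escalation in cohorts of three to six patients. Oral dosing was once daily, continuous, in 28-day cycles, starting at 50 mg, with 100 and 200 mg planned. DLT was assessed during cycle 1. MTD was the highest level with DLT in none or one of six patients, followed by an expansion cohort at that dose. AEs were graded by CTCAE v4.03 in all patients receiving ≥1 dose.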
# [5] = rats; cited from earlier work
# [6] = test system: advanced or metastatic non-hematologic malignancies; conditions: FIH study; cited from earlier work
# [7] = liquid dispersion vs. tablet; with/without a high-calorie meal; cited from earlier work
# [8] = test system: advanced or metastatic solid tumors; assay: Investigator-assessed anti-tumor activity, RECIST version 1.1; format: in vivo, human
# How it was run: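 Open-label phase I study in Japanese and Taiwanese patients (ECOG 0–1) given oral drug once daily, continuously, in 28-day cycles at 50, 100 or 200 mg. CT/MRI at screening, at end of cycle 2, then every two cycles until treatment ended. Objective response was CR or PR; disease control was CR, PR or SD. Evaluable patients had baseline plus ≥1 post-baseline assessment. Analysis was descriptive on patients receiving ≥1 dose.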
# MiaPaCa2 xenograft = conditions: QD; cited from earlier work
# [9] = Plasma and urine pharmacokinetics in cycle 1; format: in vivo, human
# [10] = 200 mg QD, N = 10, geometric mean
compound,measurement,setting,value
CNC(=O)c1ccc(Nc2ncc(C(F)(F)F)c(NCc3nccnc3N(C)S(C)(=O)=O)n2)cc1 [VS-6063],anti-tumor activity in phase I,advanced solid tumors,evidence of disease stabilization
CONC(=O)c1ccccc1Nc1cc(Nc2cc(C)nn2C(C)C)ncc1Cl [GSK2256098],proteinuria,[1],Proteinuria has been reported
same,anti-tumor activity in phase I,advanced solid tumors,evidence of disease stabilization
CN(c1ncccc1CNc1nc(Nc2ccc3c(c2)CC(=O)N3)ncc1C(F)(F)F)S(C)(=O)=O [PF-00562271],proteinuria,[1],Proteinuria has been reported
same,anti-tumor activity in phase I,advanced solid tumors,evidence of disease stabilization
COc1cc(C(=O)NC2CCN(C)CC2)c(F)cc1Nc1ncc(C(F)(F)F)c(Oc2cccc3c2C(=O)N(C)C3)n1 [BI 853520],principal toxicological target organs,[2],gastrointestinal tract and liver
same,DLTs or DRAEs of grade ≥ 2,[3]; 50 mg QD or 100 mg QD,neither 50 mg QD or 100 mg QD had resulted in dose-limiting toxicities
same,maximum tolerated dose (MTD),"[3]; QD continuous dosing, predominantly (92%) Caucasian population",200 mg
same,patients with grade 3 proteinuria,[3]; dose expansion phase of the FIH study,21%
same,evaluable patients treated at the MTD who experienced DLT,[4]; 200 mg QD,two of 15
same,drug-related serious AEs,[4]; 21 treated patients,None of the SAEs was considered drug-related
same,patients who discontinued treatment due to AEs,[4]; 21 treated patients,19%
same,patients with drug-related adverse events,[4]; 21 treated patients,90%
same,patients with drug-related diarrhea,[4]; 21 treated patients,38%
same,patients with drug-related nausea,[4]; 21 treated patients,29%
same,patients with drug-related proteinuria,[4]; 21 treated patients,48%
same,patients with drug-related vomiting,[4]; 21 treated patients,19%
same,patients with serious AEs (SAEs),[4]; 21 treated patients,24%
same,dose-limiting toxicities during cycle 1,"[4]; 50, 100, or 200 mg cohorts",no dose-limiting toxicities were observed; also recorded: no DLTs were observed
same,Any drug-related AE,"[4]; N = 21, all dose cohorts",19 (90) N (%)
same,Drug-related AE: AST increased,"[4]; N = 21, all dose cohorts",1 (5) N (%)
same,Drug-related AE: Abdominal pain upper,"[4]; N = 21, all dose cohorts",1 (5) N (%)
same,Drug-related AE: Anemia,"[4]; N = 21, all dose cohorts",1 (5) N (%)
same,Drug-related AE: Back pain,"[4]; N = 21, all dose cohorts",1 (5) N (%)
same,Drug-related AE: Blood bilirubin increased,"[4]; N = 21, all dose cohorts",1 (5) N (%)
same,Drug-related AE: Blood creatinine increased,"[4]; N = 21, all dose cohorts",1 (5) N (%)
same,Drug-related AE: Decreased appetite,"[4]; N = 21, all dose cohorts",2 (10) N (%)
same,Drug-related AE: Dehydration,"[4]; N = 21, all dose cohorts",1 (5) N (%)
same,Drug-related AE: Diarrhea,"[4]; N = 21, all dose cohorts",8 (38) N (%)
same,Drug-related AE: Dupuytren’s contracture,"[4]; N = 21, all dose cohorts",2 (10) N (%)
same,Drug-related AE: Erectile dysfunction,"[4]; N = 21, all dose cohorts",1 (5) N (%)
same,Drug-related AE: Fatigue,"[4]; N = 21, all dose cohorts",1 (5) N (%)
same,Drug-related AE: Inguinal hernia,"[4]; N = 21, all dose cohorts",1 (5) N (%)
same,Drug-related AE: Nausea,"[4]; N = 21, all dose cohorts",6 (29) N (%)
same,Drug-related AE: Proteinuria,"[4]; N = 21, all dose cohorts",10 (48) N (%)
same,"Drug-related AE: Rash, maculo-papular","[4]; N = 21, all dose cohorts",2 (10) N (%)
same,Drug-related AE: Vomiting,"[4]; N = 21, all dose cohorts",4 (19) N (%)
same,maximum tolerated dose (MTD),"[4]; QD continuous daily dosing, 28-day cycles, Japanese and Taiwanese patients",200 mg
same,DLTs reported overall during the study,"[4]; all treated patients, all cycles",three of 21
same,principal toxicological target organs,[5],gastrointestinal tract and liver
same,disease control rate,[6],27%
same,median duration of disease control,[6],3.3 months
same,radiographic objective responses,[6],no radiographic objective responses were reported
same,impact of formulation and food on pharmacokinetics,[7],neither formulation (liquid dispersion vs. tablet) nor administration with/without a high-calorie meal have notable impact
same,confirmed objective response rate,[8]; 21 treated patients,5%
same,disease control rate,[8]; 21 treated patients,29%
same,patients with progressive disease,[8]; 21 treated patients,57%
same,Best confirmed response: Complete response,[8]; N = 21,0 N (%)
same,Best confirmed response: Progressive disease,[8]; N = 21,12 (57) N (%)
same,Best confirmed response: Stable disease,[8]; N = 21,5 (24)^d N (%)
same,Best confirmed response: Objective response,"[8]; N = 21, complete response or partial response",1 (5) N (%)
same,Best confirmed response: Disease control,"[8]; N = 21, complete response, partial response, or stable disease",6 (29) N (%)
same,Best confirmed response: Partial response,"[8]; N = 21, patient with gastric cancer (100 mg cohort)",1 (5)^c N (%)
same,median duration of disease control,[8]; six patients with confirmed disease control,3.7 months
same,active dose,MiaPaCa2 xenograft,12.5 mg/kg
same,cumulative fraction excreted in urine,[9]; 200 mg QD cohort,less than 9%
same,"RA,AUC (accumulation ratio, AUC at steady state / single dose)",[9]; [10],2.15
same,"RA,Cmax (accumulation ratio, Cmax at steady state / single dose)",[9]; [10],1.62
same,trough plasma concentrations,"[9]; cycle 1, repeated QD dosing",stable from day 8 to day 28
same,AUC(0-inf),"[9]; human, plasma, oral, 200 mg, AUC0−∞, single dose, 200 mg QD cohort, N = 15, geometric mean",26.3 µM·h
same,AUC,"[9]; human, plasma, oral, 200 mg, AUCτ,1, single dose, 200 mg QD cohort, N = 15, geometric mean",15.3 µM·h
same,Cmax,"[9]; human, plasma, oral, 200 mg, Cmax, single dose, 200 mg QD cohort, N = 15, geometric mean",1570 nM
same,Vd/F,"[9]; human, plasma, oral, 200 mg, Vz/F, single dose, 200 mg QD cohort, N = 15, geometric mean",391 L
same,Tmax,"[9]; human, plasma, oral, 200 mg, tmax, single dose, 200 mg QD cohort, N = 15, median",2 h
same,half-life,"[9]; human, plasma, oral, 200 mg, t½, single dose, 200 mg QD cohort, N = 15, geometric mean",20.9 h
same,"tmax,ss","[9]; multiple dose, steady state day 28, 200 mg QD, N = 10, median",2.94 h
same,"CL/F,ss","[9]; multiple dose, steady state, 200 mg QD, N = 10, geometric mean",155 mL/min
same,"fe0−24,ss","[9]; multiple dose, steady state, 200 mg QD, urine, N = 10, geometric mean",8.86%
same,CL/F,"[9]; single dose, 200 mg QD cohort, N = 15, geometric mean",216 mL/min
same,fe0–24,"[9]; single dose, 200 mg QD cohort, urine, data for 13 patients, geometric mean",5.60^b %
